Reference: ChEMBL document CHEMBL1139481, “Synthesis and biological activity of anticancer ether lipids that are specifically released by phospholipase A2 in tumor tissue” (J Med Chem, 2005)

What was measured:
Assay type in all cases: functional, cell-based
MDA-MB-435 [1] = test: Inhibition of Akt phosphorylation in MDA-MB-435 cells after 2 hrs; details: Homo sapiens, MDA-MB-435, 2 h
Method in brief: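 MDA-MB-435 cells at 70% confluency, serum-starved 18 h, then given compound for 2 h and stimulated with insulin 10 µg/mL for 30 min. Lysates taken in Laemmli buffer after an ice-cold PBS wash. Western blot probed for Ser473 phospho-Akt, with total Akt as loading control. Controls: no insulin, and wortmannin 2 µM for 2 h before insulin.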

MDA-MB-435 [2] = test: Cytotoxicity against human MDA-MB-435 cells after 3 days in serum free conditions by MTT assay; details: MDA-MB-435, 72 h
Method in brief: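 MDA-MB-435 cells grown in Dulbecco's modified Eagle medium with 10% FCS and 2 mM L-glutamine, then plated at 1 × 10^4/well 24 h before treatment. Lipids in PBS with 5-30% ethanol were added, and cells were incubated 3 days without serum to match the Akt study conditions. MTT read-out was expressed as percentage reduction in incorporated MTT, run in triplicate.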

Caco-2 = test: Cytotoxicity against human Caco-2 cells after 72 hrs by MTT assay; details: Caco-2, 72 h
Method in brief: (§1)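 Cells (Caco-2 in Dulbecco's modified Eagle medium; HT-29 in McCoy's 5A; both with 10% FCS and 2 mM L-glutamine; KATO III in RPMI 1640 with 10% heat-inactivated FCS, 2 mM L-glutamine, 1 mM pyruvate, 5% CO2, 37 °C) plated at 1 × 10^4/well 24 h before adding AELs in PBS with 5-30% ethanol. After 72 h, MTT read-out. IC50 is 50% reduction in cell number; mean ± SD, n = 3-9.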

HT-29 = test: Cytotoxicity against human HT29 cells after 72 hrs by MTT assay; details: HT-29, 72 h; method in brief: as §1
[3] = Cytotoxicity against human KATO3 cells after 72 hrs by MTT assay; details: KATO3, 72 h; method in brief: as §1

| IC50 (MDA-MB-435 [1]) [µM] | SMILES | IC50 (MDA-MB-435 [2]) [µM] | IC50 (Caco-2) [µM] | IC50 (HT-29) [µM] | IC50 [3] [µM] |
| --- | --- | --- | --- | --- | --- |
| 24 | CCCCCCCCCCCCCCCCOC[C@@H](O)COP(=O)(O)OC[C@@H](O)CO | 47 | 75 | 20 | 49 |
| 24 | CCCCCCCCCCCCCCCCOC[C@@H](O)COP(=O)(O)OC[C@H](O)CO | 73 |  | 105 |  |
| 3 | CCCCCCCCCCCCCCCCCCOCC(COP(=O)([O-])OCC[N+](C)(C)C)OC (configuration not stated) [EDELFOSINE] | 12 |  |  |  |
| 5 | CCCCCCCCCCCCCCCCOP(=O)([O-])OCC[N+](C)(C)C [MILTEFOSINE] | 23 |  |  |  |
